We go through 15 molecules from PMC6217654 (ACS Omega, 2018).

The test system of series [1] is reserpine-induced hypothermia mice. Nature of the series: Antagonistic effect on reserpine-induced hypothermia in mice. It is filed as in vivo. The following applies: p.o.; for CNS effect (reserpine-induced hypothermia), in words, SAR comparison: mice, data not shown or compared with 64. The essentials: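 Male ddY mice (bought at 6 weeks, 1-week quarantine, ~25 °C). Reserpine 3 mg/kg s.c.; mice with rectal temperature ≤30 °C about 18 h later were used. Test compound in saline p.o. at 5 μmol/kg, TRH at 50 μmol/kg, saline controls. Rectal temperature by thermistor before and up to 7 h post-dose. Trapezoidal AUC0–7h, with saline AUC subtracted. Mean ± SD, ≥3 animals.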

A short description of series [2]: PK of TRH mimetics in rat, cassette dosing i.v. and p.o. In kind it is in vivo. The settings on record: for MRT / Vd / clearance / half-life: male, Sprague-Dawley, plasma, iv, 1 umol/kg; for BA: oral 2 μmol/kg vs i.v. 1 μmol/kg. Summed up:
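Cassette dosing in rats (n = 2, 302–364 g). p.o.: 2 μmol/5 mL/kg in DMSO/0.5% methylcellulose 1/4. i.v.: 1 μmol/1 mL/kg in DMSO/propylene glycol 1/1. Heparinized jugular blood; plasma precipitated with methanol/acetonitrile 1/1; LC/MS/MS, ESI positive. t1/2 from terminal phase; MRT by linear trapezoid with monoexponential extrapolation; BA = dose-normalized po/iv AUC ratio. Mean of two animals.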

A further series can be described thus: Free fraction ratio. In kind it is in vitro ADME, rat. The following applies: in vitro.
For series [3] the following is noted: cited from earlier work.
Series [4] has as its system rats with Ara-C-induced cerebellar damage. Nature of the series: Ara-C-induced cerebellar ataxia in rats, open field fall index. It is filed as in vivo, rat.
A further series has as its target human TRH-R. The following applies: read-out: Ki for human TRH-R; in vitro binding, reported previously; cited from earlier work.
Series [5] can be described thus: PK of TRH and 79 after oral administration to fasted conscious rats. In kind it is in vivo, rat. The following applies: male, Wistar, rat, plasma, po, 40 mg/kg. The essentials:
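Male Wistar rats (10–11 weeks, 230–274 g, n ≥ 4), fasted from the evening before dosing to the 12 h sample. Jugular cannula placed under isoflurane 2–3 days before. Single p.o. dose of 40 mg/4 mL/kg in saline. Heparinized blood (~0.3 mL) drawn via cannula; plasma deproteinized with methanol; HPLC with UV absorbance detection. Cmax, Tmax, AUC0–8h given as mean ± SD.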

Peptide text beside a SMILES is read from it.

With `NC(=O)[C@@H]1CCCN1C(=O)[C@H](Cc1cncs1)NC(=O)[C@@H]1CCC(=O)N1` [Compound 56, L-Pyroglutamyl-[3-(thiazol-5-yl)-L-alanyl]-L-prolinamide], in series [1], the “CNS effect (reserpine-induced hypothermia), in words, SAR comparison” value (from here on “CNS effect”) was “less than that of 64”.

In the case of `NC(=O)[C@@H]1CSCN1C(=O)[C@H](Cc1cscn1)NC(=O)[C@@H]1CCC(=O)N1` [Compound 57, 3-{N-L-Pyroglutamyl-[3-(thiazol-4-yl)-L-alanyl]}-(4R)-4-thiazolidinecarboxamide] (HELM PEPTIDE1{[Glp].[O=C([C@H](Cc1cscn1)N[*:1])[*:2]].[O=C([C@@H]1CSCN1[*:1])[*:2]].[am]}$$$$V2.0), in series [1], the “CNS effect” value was “less than that of 64”.

With `NC(=O)[C@@H]1CCCN1C(=O)[C@H](Cc1cscn1)NC(=O)[C@@H]1COC(=O)N1` [Compound 58, {[(4S)-(2-Oxooxazolidine-4-yl)carbonyl]-3-(thiazol-4-yl)-L-alanyl}-L-prolinamide], the “CNS effect” value in series [1] is reported as “maintained”.

Regarding `C[C@H]1OC(=O)N(C)[C@@H]1C(=O)N[C@@H](Cc1cscn1)C(=O)N1CCC[C@H]1C(N)=O` [Compound 60, {[(4S,5R)-3,5-Dimethyl-2-oxooxazolidine-4-carbonyl]-3-(thiazol-4-yl)-L-alanyl}-L-prolinamide], the “CNS effect” value in series [1] was “decreased the CNS effects”.

On to `C[C@H]1OC(=O)N(Cc2ccccc2)[C@@H]1C(=O)N[C@@H](Cc1cscn1)C(=O)N1CCC[C@H]1C(N)=O` [Compound 61, {[(4S,5R)-3-Benzyl-5-Methyl-2-oxooxazolidine-4-carbonyl]-3-(thiazol-4-yl)-L-alanyl}-L-prolinamide], for which the “CNS effect” value in series [1] is listed as “decreased the CNS effects”.

On to `C[C@H]1OC(=O)N[C@@H]1C(=O)N[C@@H](Cc1cncs1)C(=O)N1CCC[C@H]1C(N)=O` [Compound 62], for which the “CNS effect” value in series [1] is “less than that of 64”.

With `C[C@H]1OC(=O)N[C@@H]1C(=O)N[C@@H](Cc1cscn1)C(=O)N1CSC[C@H]1C(N)=O` [Compound 63, 3-{N-[(4S,5R)-(5-Methyl-2-oxooxazolidine-4-yl)carbonyl]-3-(thiazol-4-yl)-L-alanyl}-(4R)-4-thiazolidinecarboxamide], the “CNS effect” value in series [1] was “less than that of 64”.

By MRT is commonly meant a mean duration of stay, worked out from the concentration-time curve. What is called half-life is the time in which the quantity being followed falls by half. A higher half-life goes with slow loss. On to `C[C@@H]1OC(=O)N[C@@H]1C(=O)N[C@@H](Cc1cscn1)C(=O)N1CCC[C@H]1C(N)=O` [Compound 64, {[(4S,5S)-(5-Methyl-2-oxooxazolidine-4-yl)carbonyl]-3-(thiazol-4-yl)-L-alanyl}-L-prolinamide], for which, in series [2], the MRT is 14.3 min, the Vd is 0.19 L/kg, the clearance is 13 mL/min/kg and the half-life is 13.5 min. The molecule further gave a BA in series [2] of 1.1%. In addition, the “fu: free fraction ratio in serum” value in “Free fraction ratio” is recorded as above 99%.

In series [2], `C[C@@H]1OC(=O)N[C@@H]1C(=O)N[C@@H](Cc1cscn1)C(=O)N1CSC[C@H]1C(N)=O` [Compound 68, 3-{N-[(4S,5S)-(5-Methyl-2-oxooxazolidine-4-yl)carbonyl]-3-(thiazol-4-yl)-L-alanyl}-(4R)-4-thiazolidinecarboxamide] gave an MRT of 11 min, a Vd of 0.16 L/kg, a clearance of 14.2 mL/min/kg and a half-life of 9.8 min. Also, in the series “Free fraction ratio”, the “fu: free fraction ratio in serum” value is listed as above 99%.

As for `C[C@@H]1OC(=O)N[C@@H]1C(=O)N[C@@H](Cc1cscn1)C(=O)N1CCC[C@H]1C#N` [Compound 69, 1-{N-[(4S,5S)-(5-Methyl-2-oxooxazolidine-4-yl)carbonyl]-3-(thiazol-4-yl)-L-alanyl}-(2S)-2-cyanopyrrolidine], in series [2], the MRT is 14.6 min, the Vd was determined as 0.25 L/kg, the clearance turned out to be 17.4 mL/min/kg and the half-life is 26.2 min. The “fu: free fraction ratio in serum” value in the series “Free fraction ratio” is above 99%.

In series [2], `C[C@@H]1OC(=O)N[C@@H]1C(=O)N[C@@H](Cc1cscn1)C(=O)N1CCC[C@H]1C` [Compound 70, 1-{N-[(4S,5S)-(5-Methyl-2-oxooxazolidine-4-yl)carbonyl]-3-(thiazol-4-yl)-L-alanyl}-(2R)-2-methylpyrrolidine] had an MRT of 19.1 min, a Vd of 0.58 L/kg, a clearance of 30.6 mL/min/kg and a half-life of 21.6 min. This molecule registered a BA in series [2] of 4.7%. In “Free fraction ratio”, the “fu: free fraction ratio in serum” value is listed as above 99%.

With `C[C@@H]1OC(=O)N[C@@H]1C(=O)N[C@@H](Cc1cncs1)C(=O)N1CCC[C@H]1C` [Compound 71, 1-{N-[(4S,5S)-(5-Methyl-2-oxooxazolidine-4-yl)carbonyl]-3-(thiazol-5-yl)-L-alanyl}-(2R)-2-methylpyrrolidine], the “CNS effect” value in series [1] is listed as “less than that of 64”.

Consider `C[C@@H]1OC(=O)N[C@@H]1C(=O)N[C@@H](Cc1c[nH]cn1)C(=O)N1CCC[C@H]1C` [Compound 72, 1-{N-[(4S,5S)-(5-Methyl-2-oxooxazolidine-4-yl)carbonyl]-L-histidyl}-(2R)-2-methylpyrrolidine], for which, in series [1], the “CNS effect” value was “less than that of 64”.

Take `C[C@@H]1OC(=O)N[C@@H]1C(=O)N[C@@H](Cc1cscn1)C(=O)N1CCC[C@H]1C(=O)OCc1ccccc1` [Compound 74, {[(4S,5S)-5-Methyl-2-oxooxazolidine-4-carbonyl]-3-(thiazol-4-yl)-L-alanyl}-L-proline Benzyl Ester]: the “CNS effect” value in series [1] is “less than that of 64”.

A word on the Ki: it is the equilibrium dissociation constant of an inhibitor or competing ligand from its target. One may read the AUC(0-t) as the area under the concentration-time curve up to a stated or last time point. Broadly, the Cmax is the highest concentration seen after dosing. The Tmax is the time at which the peak concentration occurs. In series [2], `NC(=O)[C@@H]1CCCN1C(=O)[C@H](Cc1cnc[nH]1)NC(=O)[C@@H]1CCC(=O)N1` [TRH, L-pGlu–L-His–L-Pro-NH2, reference compound] gave an MRT of 3.7 min, a Vd of 0.33 L/kg, a clearance of 89.2 mL/min/kg and a half-life of 3 min. Also, in series [3], the “t1/2 of degradation by the brain homogenate” value is listed as 7.9 min. Besides, the “rectal temperature compared with saline levels” value in series [1] (79 5 μmol/kg from 2 to 7 h, TRH 50 μmol/kg from 0 to 7 h) was “almost the same low rectal temperature profiles as the saline levels”. Moreover, in series [1] (reserpine-induced hypothermia mice, TRH 50 μmol/kg, 79 5 μmol/kg), the “rectal temperature ΔAUC0–7h = AUC0–7h(compounds) – AUC0–7h(saline)” value was “–4.0 ± 3.3 °C·h”. Moreover, the “rectal temperature AUC0–7h” value in series [1] (reserpine-induced hypothermia mice, TRH 50 μmol/kg, 79 5 μmol/kg, mean ± SD) was found to be 201.4 ± 3.3 °C·h. Besides, the fall index in series [4] (10 mg/kg i.v. once, 30 min post-dose, mean ± SE, vehicle 2.06 ± 0.09) worked out at 1.05 ± 0.22. The fall index in series [4] (30 mg/kg i.v. once, 30 min post-dose, mean ± SE, vehicle 2.06 ± 0.09) is on record as 0.87 ± 0.17. Also, the fall index entry in series [4] (TRH 30, 100 and 300 mg/kg p.o. once daily for 7 days) was “no significant decrease”. For the same molecule, the Ki on human TRH-R was 128 nM. In series [5], the AUC(0-t) was 68 ± 72 ng·h/mL, the highest concentration (Cmax) was 50 ± 39 ng/mL and the Tmax was 45 ± 17.4 min.
